Measured values of several laboratories.
Lines come from different studies, so protocols differ.
Target: Bone morphogenetic protein receptor type-2 (BMPR2, Homo sapiens, UniProt Q13873)
Sequence (Q13873 27-1038, as in one of the studies): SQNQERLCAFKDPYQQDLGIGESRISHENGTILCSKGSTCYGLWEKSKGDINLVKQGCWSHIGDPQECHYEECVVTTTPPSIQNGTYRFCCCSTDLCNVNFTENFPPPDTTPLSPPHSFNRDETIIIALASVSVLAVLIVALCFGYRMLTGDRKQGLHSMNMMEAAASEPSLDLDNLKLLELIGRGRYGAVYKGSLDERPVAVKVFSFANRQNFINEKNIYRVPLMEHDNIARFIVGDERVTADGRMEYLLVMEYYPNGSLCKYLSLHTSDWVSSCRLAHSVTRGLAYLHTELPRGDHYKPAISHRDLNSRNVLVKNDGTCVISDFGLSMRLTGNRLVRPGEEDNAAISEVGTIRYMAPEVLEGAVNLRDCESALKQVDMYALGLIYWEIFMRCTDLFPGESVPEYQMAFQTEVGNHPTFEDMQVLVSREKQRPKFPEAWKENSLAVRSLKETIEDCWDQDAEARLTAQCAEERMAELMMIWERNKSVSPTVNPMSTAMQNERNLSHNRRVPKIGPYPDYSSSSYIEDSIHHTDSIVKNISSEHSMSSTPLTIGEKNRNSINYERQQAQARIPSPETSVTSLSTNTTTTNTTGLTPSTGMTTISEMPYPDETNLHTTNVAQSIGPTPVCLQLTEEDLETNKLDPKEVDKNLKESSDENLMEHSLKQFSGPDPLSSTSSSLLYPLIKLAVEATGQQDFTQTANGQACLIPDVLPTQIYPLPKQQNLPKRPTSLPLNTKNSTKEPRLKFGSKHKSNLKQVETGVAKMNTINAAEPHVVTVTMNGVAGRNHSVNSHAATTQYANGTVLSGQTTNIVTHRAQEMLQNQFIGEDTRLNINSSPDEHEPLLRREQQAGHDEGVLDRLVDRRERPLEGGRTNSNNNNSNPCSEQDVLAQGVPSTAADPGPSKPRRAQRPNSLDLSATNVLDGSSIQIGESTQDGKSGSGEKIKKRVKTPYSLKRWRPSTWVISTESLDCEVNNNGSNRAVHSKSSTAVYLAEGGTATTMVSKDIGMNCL

Cc1sc(C(=O)NC2COC2)cc1-n1cc(NC(=O)Nc2c(F)cccc2Cl)cn1
remaining activity (enzyme activity; inhibitor; 10 µM): 84.5%

Cn1c2c(c3ccc(Cl)c(Cl)c31)C(C#N)C1(CCNCC1)NC2=O (racemic)
ΔTm (thermal stability; DSF; 10 µM): 0.3 °C

CC(C)(O)[C@H]1CC[C@H](Nc2ccc3ncc(-c4cccc(C(F)(F)F)c4)n3n2)CC1
remaining activity (enzyme activity; inhibitor; 1 µM): 37.3%

Cn1c2c(c3ccccc31)C(C#N)C(C)(C)NC2=O (stereo not shown)
ΔTm (thermal stability; DSF; 10 µM): 0.2 °C

CS(=O)(=O)NCC[C@H](NC(=O)c1cncc2c1cnn2-c1ccc(F)cc1)c1ccnc(S(C)(=O)=O)c1
remaining binding (cell-free assay; competition with immobilised ligand; 1 µM): 100%

O=C(CSc1nc2nccnc2c(=O)n1CCc1ccccc1)Nc1nccs1
inhibition (enzyme activity; inhibitor; 10 µM): 17%

Cn1c2c(Cl)c(Cl)ccc2c2cn[nH]c(=O)c21
ΔTm (thermal stability; DSF; 10 µM): 2.9 °C

O=C(Nc1cnn(-c2csc(C(=O)NC3COC3)c2)c1)Nc1ccccc1Cl
remaining activity (enzyme activity; inhibitor; 5 µM): 110%

Cn1cncc1C1=CN(c2ncnc3[nH]cnc23)CCS1
inhibition (enzyme activity; inhibitor; radiometric; 50 nM): 21.3%

C[C@@]1(Cc2ccc(C#N)cc2)C(=O)N(c2cc(Cl)cc(Cl)c2)c2ncc(C(=O)NC3(c4nc(C5CCC5)no4)CC3)n21
remaining binding (cell-free assay; competition with immobilised ligand; 1 µM): 100%

COc1cc(Cl)c(C(=O)N[C@@H](CN[C@H]2CC[C@@H](N)CC2)Cc2ccc(C#N)cc2)cc1-c1ccc(CN[C@H](C)c2ccc(C)cc2)o1
remaining activity (enzyme activity; inhibitor; 1 µM): 99%

O=C(Nc1ccc(Oc2ccc(F)cc2)cc1)N1CCc2ncccc2[C@H]1c1ccc(F)cc1
remaining binding (cell-free assay; competition with immobilised ligand; 1 µM): 96%

Cc1ccc(C(=O)Nc2ccc(CN3CCN(C)CC3)c(C(F)(F)F)c2)cc1C#Cc1cnc2cccnn12
remaining signal (cell-free assay; 23.5 nM): 98%
